Screening data as filed in PubChem BioAssay.
Runt-SMMHC FRET: inhibitors of RUNX1 Runt–CBFb-SMMHC binding, primary screen, biochemical, FRET, Cerulean-Runt, Venus-CBFb-SMMHC, uHTS; Cerulean-Runt/Venus-CBFb-SMMHC FRET ratio 530/480, 1 h; inhibition, % at 20 µM; 0.74% of 220,000 active;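 active = mean inhibition across duplicate retests at 20 µM reaching about 50%, limit read from the data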;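 note: 0% = DMSO wells and 100% = wells with excess untagged CBFb-SMMHC; inhibitors lower the FRET ratio by blocking Runt binding to CBFb-SMMHC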
LANA-H2B inh: blockers of LANA interaction with H2A/H2B – biochemical, FP readout, HTS, primary screen. Protein LANA1 (Human herpesvirus 8 type P (isolate GK18)), Q9QR71. cell-free LANA-H2A/H2B peptide, fluorescence polarization. inhibition, % (concentration not given with the values). 0.6% of 320,000 active. AID 2629, 2010; in the data active = inhibition mostly above about 10%, no sharp cut-off; inactive = mostly below about 6.7%
RanGTP-Impb inh: inhibitors of RanGTP-importin-beta interaction, primary screen, biochemical, FRET, CFP-Ran, YFP-importin-beta, homogeneous; Ran GTPase (GTP-bound) - importin-beta complex; 1.1% of 300,000 active; AID 2216, 2009; inhibition, % (concentration not given with the values); cell-free CFP-Ran/YFP-importin-beta FRET ratio;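 active = more than half of the replicate wells show a fall in the fluorescence ratio signal beyond about 16%, limit read from the data, passing the limit was not always enough; inconclusive = exactly half of the replicate wells pass the set limit; inactive = fewer than half of replicates pass the limit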;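 note: 0% = DMSO wells and 100% = Ran loaded with GDP instead of GTP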
Runt-CBFb FRET: inhibitors of RUNX1 Runt–CBFb binding, primary screen, biochemical, FRET, Cerulean-Runt, Venus-CBFb, uHTS; Cerulean-Runt/Venus-CBFb FRET ratio 530/480, 1 h; inhibition, % at 20 µM; 0.46% of 220,000 active; AID 1496, 2009;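 active = inhibition over about 50% at 20 µM in the single-dose screen, limit read from the data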;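 note: 0% = DMSO wells and 100% = excess unlabeled CBFb competitor control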
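System: Cerulean-labeled Runt domain protein | Quantity: 100 nM of each labeled protein | Schedule: 1 h compound exposure, room temperature | Detection: Fluorescence energy transfer, 422 nm excitation, 530/480 nm emission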
HDAC3 inh: HDAC3 deacetylase inhibitors, primary screen, biochemical, fluorescence, cell-free homogeneous; Histone deacetylase 3 (Homo sapiens), O15379; inhibition, % at 8.3 µM; recombinant HDAC3, fluorogenic peptide/trypsin coupled; AID 2718, 2010; 0.15% of 320,000 active; in the data active = inhibition above about 26%, passing the limit was not always enough; inconclusive = no clear call, values can overlap the other calls
Target sequence (O15379 whole entry, looked up): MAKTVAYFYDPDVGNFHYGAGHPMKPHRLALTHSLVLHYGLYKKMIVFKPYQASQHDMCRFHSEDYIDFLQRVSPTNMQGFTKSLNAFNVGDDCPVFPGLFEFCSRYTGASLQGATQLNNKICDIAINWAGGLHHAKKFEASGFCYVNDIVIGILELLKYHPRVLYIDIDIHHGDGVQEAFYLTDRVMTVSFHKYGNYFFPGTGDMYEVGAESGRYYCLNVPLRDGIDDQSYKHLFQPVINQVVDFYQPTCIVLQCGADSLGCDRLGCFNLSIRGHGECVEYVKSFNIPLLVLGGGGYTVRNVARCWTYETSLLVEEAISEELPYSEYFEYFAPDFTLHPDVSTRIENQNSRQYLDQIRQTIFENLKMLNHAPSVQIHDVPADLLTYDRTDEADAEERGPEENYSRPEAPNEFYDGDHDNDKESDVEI
CaV13 FRET inh: Disruptors of the CACNA1D IQ motif to Ca2+-dependent inactivation inhibitor domain association, primary screening, Förster resonance energy transfer in intact living … | inhibition, % at 12.3 µM | AID 743397 | 0.098% of 340,000 active | HEK cells, CFP/YFP FRET ICDI-IQ, plate reader, 10 min; percent FRET-ratio fall versus neutral wells;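 active = mean replicate inhibition of at least 30% and at least 1% of replicates passing that level; inconclusive = only one of the two criteria is met; inactive = neither criterion is met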;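 note: 0% = median of the neutral control wells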
* marks the source's active call; other numbers are inactive results; u = inconclusive; x = not tested or not shown. A selection: hits, their analogues and other compounds. The true share with any hit is near 1.9%.

SMILES | Runt-SMMHC FRET | LANA-H2B inh | RanGTP-Impb inh | Runt-CBFb FRET | HDAC3 inh | CaV13 FRET inh
CC(=O)c1cc2cc(O)ccc2o1 | 70.1* | 2.8 | -2.7 | 32.3 | -240.4 | -5.4
O=C(COc1ccc(F)cc1Br)NCC1(N2CCCCC2)CCCCC1 | x | -1.3 | x | x | -3.9 | -5.7
CCCc1cc(NCCCCO)n2c(nc3ccccc32)c1C#N | 53.9* | 0.5 | 42.9* | 21.4 | 1.5 | -3.3
O=C(N1CCN(c2ccccc2F)CC1)C1(S(=O)(=O)c2ccc(Cl)cc2)CC1 | x | 3.3 | -1.1 | x | 0.1 | -3.4
CN(c1ccc(C(=O)N/N=C/c2cccc([N+](=O)[O-])c2)cc1)S(=O)(=O)c1ccccc1 | x | 2.6 | 27.7* | x | -1.1 | -7.2
C=CCNc1nc(N2CCOCC2)c(C#N)c2c1CN(C)CC2 | 54.7* | 2.0 | 95.7* | 31.9 | -9.5 | -4.9
CCCCCCc1cc2cc(-c3nnc(-c4ccccc4OC)o3)c(=O)oc2cc1O | 58.0* | 10.3* | 136.0* | 18.1 | -3.4 | 7.3
CC[C@@]1(C(=O)OC)N[C@H](CN(C)S(=O)(=O)c2ccc(C(C)(C)C)cc2)[C@@H]2C(=O)N(Cc3ccccc3)C(=O)[C@@H]21 | x | 69.4* | x | x | -3.4 | -3.2
CC(=O)n1nc(-c2ccccc2)nc1NCc1ccc(F)cc1 | -2.8 | 1.0 | -0.4 | -1.5 | 32.1* | -5.6
C[C@H](CO)N1C[C@H](C)[C@@H](CN(C)S(=O)(=O)c2ccccc2)Oc2c(NC(=O)C3CCCCC3)cccc2C1=O | x | 6.1 | x | x | 0.4 | -3.6
CCCCNC(=O)CSc1nc(CCC)nc2ccccc12 | -3.6 | -1.8 | -0.3 | -1.6 | 3.9 | -6.9
Cc1c(CN2CCc3c([nH]c4ccccc34)C2CC(C)C)cnn1C (stereo not given) | -2.0 | 6.6 | 34.6* | -0.1 | -6.2 | -6.3
Cc1ccc(S(=O)(=O)NCCCN2CCOCC2)cc1C | -0.3 | -8.1 | 9.0 | -3.6 | u | -5.4
Cn1cccc1/C=N/n1c(-c2ccc(C(C)(C)C)cc2)n[nH]c1=S | 19.9 | -2.4 | 1.7 | 14.1 | 28.6* | -0.7
COC(=O)c1ccc2nc(NC(=O)C3CCCCC3)sc2c1 | -0.7 | -1.6 | -2.6 | -2.6 | 2.6 | -4.4
COc1ccccc1-n1cnc2cc(NCc3ccco3)ccc21 | 7.4 | -6.3 | 11.0 | 5.8 | -4.0 | -7.4
CCOC(=O)c1c(C)[nH]c(C(C)=NNC(=O)c2cccs2)c1C | x | 0.8 | x | x | -0.3 | -2.3
O=C(Oc1ccc(=O)n(-c2ccccc2)n1)c1ccccc1 | -2.3 | -2.4 | 3.1 | -0.4 | 80.8* | -4.5
CC12COC3(C(=O)Nc4ccccc4)CC1CCC32C (stereo not given) | -3.4 | -1.2 | 4.6 | 2.3 | -2.2 | -1.9
CSc1nc(=S)c2[nH]c(=S)[nH]c2[nH]1 | 51.2* | -0.4 | -2.1 | 13.2 | 36.5* | -1.7
Cc1nn(-c2ccc(C(=O)O)cc2)c2c1C(=O)CC(C)(C)C2 | -2.3 | -3.2 | 6.0 | 0.6 | -0.9 | -5.6
COc1cc(/C=C/C(=O)N2C(=O)c3cccc(N)c3C2=O)cc(OC)c1OC | 33.2 | 2.9 | u | -26.1 | 1.7 | -27.5
Cc1ccccc1NS(=O)(=O)c1ccc(C(=O)NCC(c2ccco2)N(C)C)cc1 (stereo not given) | x | 19.6* | -6.6 | x | -14.4 | -6.3
C[C@@H]1CN([C@@H](C)CO)C(=O)c2cc(NC(=O)C3CCCCC3)ccc2O[C@@H](C)CCCCO[C@H]1CN(C)S(=O)(=O)c1ccc(Cl)cc1 | x | x | x | x | x | -7.3
O=Cc1ccc(N2N=C(c3ccccc3)CC2c2ccccc2)cc1 (stereo not given) | x | 5.7 | 7.6 | x | -2.9 | -53.3
N#C/C(=C\c1ccccc1)C(=O)NCc1ccc(F)cc1 | x | 1.7 | 0.6 | x | 2.0 | -4.8
O=C(c1cccn2c(=O)c3cc4ccccc4cc3nc12)N1CCN(c2ccccc2)CC1 | -10.9 | 13.4* | -7.0 | 2.8 | 1.2 | x
